Data from ChEMBL document CHEMBL1136122, “Are 5'-O-carbamate-2',3'-dideoxythiacytidine new anti-HIV and anti-HBV nucleoside drugs or prodrugs?” (Bioorg Med Chem Lett, 2003).

Assays:
[1] = In vitro concentration required to inhibit the HIV-1 LA1 replication on PBMCs cell (peripheral blood mononuclear cells); format: functional, cell-based; conditions: Homo sapiens, PBMC
Method in brief: (§1)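 EC50 is reported with standard deviation. In MT-4 cells it is 50% protection from HIV-1 cytopathicity. In PBMCs it is 50% inhibition of HIV-1 replication.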

MT4 [2] = experiment: In vitro concentration required to inhibit the cytopathicity of HIV-1 IIIB on MT-4 cell; format: functional, cell-based; conditions: Homo sapiens; method in brief: as §1
[3] = In vitro concentration required to cause death of uninfected PBMCs cell (peripheral blood mononuclear cells); format: functional; conditions: Homo sapiens, PBMC
HepG2 = experiment: In vitro concentration required to inhibit HBV DNA secretion by HepG2.2.15 transfected by HBV; format: functional, cell-based; conditions: Homo sapiens
Method in brief: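 Used HepG2.2.15 cells stably transfected with HBV, following a standard procedure. EC50 is the concentration giving 50% inhibition of HBV DNA secretion, reported with standard deviation.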

MT4 [4] = experiment: In vitro concentration required to cause death of uninfected MT-4 cell; format: functional; conditions: Homo sapiens
[5] = Selectivity (CC50/EC50) for death of uninfected MT4 cell to that of inhibition of cytopathicity of HIV-1 IIIB on MT-4 cell; format: functional
[6] = Selectivity (CC50/EC50) for death of uninfected PBMCs to that of inhibition of […] of HIV-1 LA1 on PBMCs (peripheral blood mononuclear cells); format: functional
MT4 [7] = experiment: In vitro concentration required to inhibit the cytopathicity of HIV-1 IIIB on MT-4 cell; NA=no activity; format: functional, cell-based, Homo sapiens; method in brief: as §1

Row | Compound | EC50 [1] [µM] | EC50 (MT4 [2]) [µM] | CC50 [3] [µM] | EC50 (HepG2) [µM] | CC50 (MT4 [4]) [µM] | SI [5] | SI [6] | EC50 (MT4 [7])
1 | Nc1ccn(C2CSC(COC(=O)NCCCCO)O2)c(=O)n1 (centres undefined) | > 10 | > 200 | > 10 | 5 | > 217 |  |  | 
2 | CCOP(=O)(CNC(=O)OCC1OC(n2ccc(N)nc2=O)CS1)OCC (centres undefined) | 10 | 126 | > 10 | > 5 | > 233 | >2 | >1 | 
3 | NCCCCNC(=O)OCC1OC(n2ccc(N)nc2=O)CS1 (centres undefined) | 10 | 15 | > 10 | 1 | > 218 | >14 | >1 | 
4 | NCCCNC(=O)OCC1OC(n2ccc(N)nc2=O)CS1 (centres undefined) | 1 | 27 | > 10 | 1 | > 282 | >10 | >10 | 
5 | CCCCNC(=O)OCC1OC(n2ccc(N)nc2=O)CS1 (centres undefined) | 5 | 26 | > 10 | 1 | > 283 | >11 | >2 | 
6 | CCCNC(=O)OCC1OC(n2ccc(N)nc2=O)CS1 (centres undefined) | 10 | 32 | > 10 | 5 | > 285 | >9 | >1 | 
7 | Nc1ccn(C2CSC(COC(=O)NCCCCCCO)O2)c(=O)n1 (centres undefined) | 10 | 75 | > 10 | 5 | > 208 | >3 | >1 | 
8 | Nc1ccn(C2CSC(COC(=O)NCP(=O)(O)O)O2)c(=O)n1 (centres undefined) | > 10 |  | > 10 | 5 | > 322 |  |  | Not Active
9 | NCCCOC(=O)OCC1OC(n2ccc(N)nc2=O)CS1 (centres undefined) | 0.01 | 0.3 | > 10 | 0.5 | > 17 | >57 | >1000 | 
10 | NCCCCOC(=O)OCC1OC(n2ccc(N)nc2=O)CS1 (centres undefined) | 0.1 | 0.8 | > 10 | 1 | > 218 | >260 | > 100 | 
11 | Nc1ccn(C2CSC(COC(=O)NCCCO)O2)c(=O)n1 (centres undefined) | > 10 | > 254 | > 10 | 1 | > 281 |  | >1 | 
12 | Nc1ccn([C@@H]2CS[C@H](CO)O2)c(=O)n1 [LAMIVUDINE] | 0.01 | 0.4 | > 10 | 0.4 | > 44 | >107 | >1000 | 
